In ChEMBL document CHEMBL2029291, “Synthesis and structure-activity relationships of new quinolone-type molecules against Trypanosoma brucei” (J Med Chem, 2012):
Counter-ions that a name gives are not always drawn. The source made the active and inactive calls. The calls are words filed in the database; no cut-off is given here.

Tests used:
[1] = Cytotoxicity against mouse J774.1 cells after 48 hrs by alamar blue assay; format: cell-based; details: J774.1, 48 h
Outline: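 J774.1 macrophages kept in complete Click RPMI, detached by scraping, PBS-washed, suspended at 2 × 10⁶ cells/mL and plated in phenol-red-free RPMI with or without compound. AlamarBlue added and absorbance read 24 and 48 h later. Compound-free wells taken as 100% growth. Effects of cell density, incubation time and DMSO level were controlled. Tested in duplicate.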

[2] = Selectivity index, ratio of IC50 for mouse J774.1 cells to IC50 for Trypanosoma brucei brucei TC221; format: toxicity; details: read-out: Ratio IC50
[3] = system: Trypanosoma brucei brucei; experiment: Antitrypanosomal activity against Trypanosoma brucei brucei TC221 […] after 72 hrs by alamar blue assay; format: functional, organism-based; details: for IC50: TC221, 72 h
Outline: (§1)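 Trypomastigote T. b. brucei TC 221 grown in Baltz medium, seeded at 10⁴ per mL and exposed to graded compound concentrations (dissolved in DMSO or 0.1 M NaOH). Incubated at 37 °C, 5% CO₂ for 72 h, with a reading also taken at 48 h. AlamarBlue absorbance read at 550/630 nm. IC50 by linear interpolation; duplicate tests, mean and SD.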

[4] = system: Trypanosoma brucei brucei; experiment: Antitrypanosomal activity against Trypanosoma brucei brucei TC221 […] after 48 hrs by alamar blue assay; format: functional, organism-based; details: for IC50: TC221, 48 h; outline: as §1
[5] = system: Trypanosoma brucei brucei; experiment: Cell cycle arrest in GFP-labeled Trypanosoma brucei brucei assessed as increase in segregated 1K1N cell population at IC50 concentration after 42 hrs by DAPI staining-based fluorescence microscopic analysis
Trypanosoma brucei [6] = experiment: Antitrypanosomal activity in topoisomerase 2-knockout BSF Trypanosoma brucei assessed as assessed as shrinkage of kinetoplast over time at IC50 concentration after 72 hrs by […]; format: functional, organism-based
Outline: (§2)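 RNAi against mitochondrial topoisomerase II in the BSF mitochondrion marker line. A 500 bp topoII fragment in p2T7-177 was transfected by nucleofection, with puromycin selection at 0.3 μg/mL. RNAi was induced with 1 μg/mL tetracycline. Knockdown was confirmed by Northern blot at 24 h, with tubulin as reference. Growth and DAPI-stained kinetoplast loss were followed over time.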

[7] = Lipophilicity, log P of the compound by RP-HPLC analysis; format: physicochemical
Outline: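 LogP by RP-HPLC on a C18 Inertsil ODS-2 column. Mobile phase was methanol/10 mM phosphate buffer pH 7.4 (70:30) at 1.5 mL/min. Samples were at 4 μg/mL, detected at 254.4 nm, and run in duplicate. Capacity ratio was calculated as k′ = (tr − to)/to.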

Trypanosoma brucei [8] = experiment: Antitrypanosomal activity in topoisomerase 2-knockout BSF Trypanosoma brucei assessed as assessed as shrinkage of kinetoplast over time at IC50 concentration after 48 hrs by […]; format: functional, organism-based; outline: as §2
[9] = Aqueous solubility of the compound in 35% cremophore RH40, 45% capmul MCM C8, 10% triethylcitrate and 10% ethanol; format: physicochemical; details: buffer
Outline: (§3)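 Oral preconcentrate of Cremophor RH40 (35%), Capmul MCM C8 (45%), triethylcitrate (10%) and ethanol (10%) was tested for dissolving compound at 10 mg/mL. Stability of the emulsion formed in aqueous solution was observed over time.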

[10] = Aqueous solubility of the compound in 10% Tween 80; format: physicochemical; details: buffer
Outline: (§4)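 Water solubility was assessed after adding 10% Tween 80 or 10% Cremophor RH40 to the compound.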

[11] = Chemical stability of the compound in 35% cremophore RH40, 45% capmul MCM C8, 10% triethylcitrate and 10% ethanol after 24 hrs; format: physicochemical; outline: as §3
[12] = system: Trypanosoma brucei rhodesiense; experiment: Antitrypanosomal activity against Trypanosoma brucei rhodesiense STIB900 […] after 48 hrs by alamar blue assay; format: functional, organism-based
[13] = Selectivity index, ratio of IC50 for mouse J774.1 cells to IC50 for Trypanosoma brucei rhodesiense STIB900; format: toxicity; details: read-out: Ratio IC50
Outline: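 Selectivity index is the J774.1 IC50 divided by the trypanosome IC50. J774.1 macrophages were kept in complete Click RPMI, washed, and plated in phenol red-free RPMI with compound. AlamarBlue was added and plates were read 24 and 48 h later. Absorbance without compound was set as 100% growth.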

[14] = Aqueous solubility of the compound in 10% Cremophore RH40; format: physicochemical; details: buffer; outline: as §4
[15] = system: Trypanosoma brucei rhodesiense; experiment: Antitrypanosomal activity against Trypanosoma brucei rhodesiense STIB900 infected in NMRI mouse at 50 mg/kg, po administered on day 3 to 6 post infection measured every second day up to 6 days post infection; format: functional, organism-based; parameters: dose 50 mg/kg
Outline: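 Acute mouse model with T. b. rhodesiense STIB900-infected NMRI mice. Compound was given orally as a 1:1 aqueous dilution of a 10 mg/mL preconcentrate (Cremophor RH40 35%, Capmul MCM C8 45%, triethylcitrate 10%, ethanol 10%). An untreated control group was included. Parasitemia was checked every second day to day 6, and survival was recorded. Aparasitemic survivors at 60 days were counted as cured.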

Row | SMILES | IC50 [1] [µM] | selectivity ratio [2] | IC50 [3] [µM] | IC50 [4] [µM] | also measured
1 | CCCCn1cc(C(=O)NCc2ccc(O)cc2)c(=O)c2cc(F)c(N3CCC(C(N)=O)CC3)cc21 | 41.6 | 13.5 | 5.12 | 3.09 | 
2 | CCCCn1cc(C(=O)NCc2ccc(OC)cc2)c(=O)c2cc(F)c(N3CCC(C(N)=O)CC3)cc21 | 40.8 | 52.3 | 1.45 | 0.78 | Activity [5]: Active; Activity (Trypanosoma brucei [6]): Active; logP ([7]; read-out: logP): 2.4; Activity (Trypanosoma brucei [8]): Active
3 | CCOC(=O)c1cnc2cc(C(F)(F)F)ccc2c1O |  |  |  |  | Activity [3]: inactive; Activity [4]: inactive
4 | Cc1ccc(C(=O)Nc2ccc(S(=O)(=O)O)c3cc(S(=O)(=O)O)cc(S(=O)(=O)O)c23)cc1NC(=O)c1cccc(NC(=O)Nc2cccc(C(=O)Nc3cc(C(=O)Nc4ccc(S(=O)(=O)O)c5cc(S(=O)(=O)O)cc(S(=O)(=O)O)c45)ccc3C)c2)c1 [SURAMIN HEXASODIUM] |  |  |  | 0.31 | 
5 | CCCn1cc(C(=O)O)c(=O)c2cc(F)c(N3CCC(C(N)=O)CC3)cc21 | > 100 | > 2.5 | > 40 | > 40 | 
6 | NC(=O)C1CCN(c2cc3c(cc2F)c(=O)c(C(=O)NCc2ccco2)cn3C2CC2)CC1 | > 100 | > 11.2 | 12.1 | 8.89 | 
7 | CCCCn1cc(C(=O)O)c(=O)c2cc(F)c(N3CCOCC3)cc21 | > 100 | > 5.21 | 22.2 | 19.2 | 
8 | CCCCn1cc(C(=O)O)c(=O)c2cc(F)c(N3CCCCC3)cc21 | 93 | 6.39 | 18.1 | 14.6 | 
9 | CCCCn1cc(C(=O)NCc2ccccc2)c(=O)c2cc(F)c(N(C)C)cc21 | > 100 | > 147 | 0.92 | 0.68 | logP ([7]; read-out: logP): 2.4
10 | CCCCn1cc(C(=O)NCc2ccc(OC)c([N+](=O)[O-])c2)c(=O)c2cc(F)c(N3CCC(C(N)=O)CC3)cc21 | > 100 | > 32.6 | 4.14 | 3.07 | 
11 | COc1ccc(CNC(=O)c2cn(C3CC3)c3cc(N4CCC(C(N)=O)CC4)c(F)cc3c2=O)cc1 | > 100 | > 36.4 | 2.56 | 2.75 | 
12 | CCn1cc(C(=O)Nc2ccc(Cl)c(F)c2)c(=O)c2ccc(C(F)(F)F)cc21 | > 100 | > 2.5 | > 40 | > 40 | 
13 | CCCn1cc(C(=O)O)c(=O)c2cc(F)c(Cl)cc21 | > 100 | > 2.5 | > 40 | > 40 | 
14 | CCCCn1cc(C(=O)NCc2ccccc2)c(=O)c2cc(F)c(N3CCCCC3)cc21 | 47.8 | 71.3 | 1.04 | 0.67 | logP ([7]; read-out: logP): 2.4
15 | CCCCn1cc(C(=O)O)c(=O)c2cc(F)c(N(C)Cc3ccccc3)cc21 | 43.2 | 2.51 | 23 | 17.2 | 
16 | CCCn1cc(C(=O)NCc2ccccc2)c(=O)c2cc(F)c(N3CCC(C(N)=O)CC3)cc21 | 43.7 | 58.3 | 1.25 | 0.75 | logP ([7]; read-out: logP): 2.4
17 | CCCCn1cc(C(=O)NCc2ccccc2)c(=O)c2cc(F)c(N3CCOCC3)cc21 | 57 | 1140 | 0.05 | 0.047 | solubility [9]: soluble; Activity [5]: Active; solubility [10]: Insoluble; Stability [11]: Stable; IC50 [12]: 0.009 µM; Activity (Trypanosoma brucei [6]): Active; selectivity ratio [13]: 6330; solubility [14]: Insoluble; logP [7]: 2.4; Activity [15]: inactive; Activity (Trypanosoma brucei [8]): Active
18 | N=C(N)c1ccc(OCCCCCOc2ccc(C(=N)N)cc2)cc1 [PENTAMIDINE ISETHIONATE] |  |  |  | 0.0029 | 

Row | SMILES | IC50 [1] [µM] | selectivity ratio [2] | IC50 [3] [µM] | IC50 [4] [µM] | also measured
19 | CCCCn1cc(C(=O)NCc2ccccc2)c(=O)c2cc(F)c(-c3ccccc3)cc21 | > 100 | > 2.5 | > 40 | > 40 | 
20 | CCCCn1cc(C(=O)O)c(=O)c2cc(F)c(Cl)cc21 | > 100 | > 2.5 | > 40 | > 40 | 
21 | CCCCn1cc(C(=O)NCc2ccccc2)c(=O)c2cc(F)c(N(C)Cc3ccccc3)cc21 | 86 | 15.9 | 10.8 | 5.4 | 
22 | CCCCn1cc(C(=O)NCc2ccco2)c(=O)c2cc(F)c(N3CCC(C(N)=O)CC3)cc21 | 41.4 | 40.2 | 1.84 | 1.03 | logP ([7]; read-out: logP): 2.4
23 | CCCCn1cc(C(=O)O)c(=O)c2cc(F)c(N3CCC(C(N)=O)CC3)cc21 | > 100 | > 2.5 | > 40 | > 40 | 
24 | CCn1cc(C(=O)NCc2ccc(OC)cc2)c(=O)c2ccc(C(F)(F)F)cc21 | > 100 | > 13.7 | 6.37 | 7.31 | 
25 | Nc1nc(N)nc(Nc2ccc([As]3SCC(CO)S3)cc2)n1 (configuration not stated) [MELARSOPROL] |  |  |  | 0.0026 | 
26 | CCn1cc(C(=O)O)c(=O)c2ccc(C(F)(F)F)cc21 | > 100 | > 2.5 | > 40 | > 40 | 
27 | NCCCC(N)(C(=O)O)C(F)F (configuration not stated) [EFLORNITHINE HYDROCHLORIDE] |  |  |  | 22.9 | 
28 | CCCCn1cc(C(=O)O)c(=O)c2cc(F)c(N(C)C)cc21 | > 100 | > 2.5 | > 40 | > 40 | 
29 | CCCCn1cc(C(=O)NCc2ccc([N+](=O)[O-])cc2)c(=O)c2cc(F)c(N3CCC(C(N)=O)CC3)cc21 | > 100 | > 185 | 0.58 | 0.54 | logP ([7]; read-out: logP): 2.4
30 | CCOC(=O)c1c[nH]c2cc(Cl)c(F)cc2c1=O |  |  |  |  | Activity [3]: inactive; Activity [4]: inactive
31 | NC(=O)C1CCN(c2cc3c(cc2F)c(=O)c(C(=O)O)cn3C2CC2)CC1 | > 100 | > 2.5 | > 40 | > 40 | 
32 | O=C(O)c1cn(C2CC2)c2cc(N3CCNCC3)c(F)cc2c1=O |  |  |  |  | Activity [5]: Active
33 | NC(=O)C1CCN(c2cc3c(cc2F)c(=O)c(C(=O)NCc2ccccc2)cn3C2CC2)CC1 | 51.2 | 47.9 | 1.91 | 1.07 | logP ([7]; read-out: logP): 2.4
34 | CCCCn1cc(C(=O)NCc2ccccc2)c(=O)c2cc(F)c(N3CCC(C(N)=O)CC3)cc21 | 47 | 43.1 | 1.98 | 1.09 | logP ([7]; read-out: logP): 2.4
35 | CCCn1cc(C(=O)NCc2ccc(OC)cc2)c(=O)c2cc(F)c(N3CCC(C(N)=O)CC3)cc21 | 41.4 | 18.2 | 3.12 | 2.28 | 
36 | CCCn1cc(C(=O)NCc2ccco2)c(=O)c2cc(F)c(N3CCC(C(N)=O)CC3)cc21 | 56.9 | 12.4 | 4.84 | 4.6 | 
